Measurements gathered from unrelated publications.
PDE4D: 3',5'-cyclic-AMP phosphodiesterase 4D (PDE4D, Homo sapiens, UniProt Q08499)
MTNR1B: Melatonin receptor type 1B (MTNR1B, Homo sapiens, UniProt P49286)

C=C(C)[C@@H]1CC=C2C(=CC[C@]3(C)[C@@H]([C@@H](CCC=C(C)C)C(=O)O)[C@H](O)C[C@@]23C)[C@@]1(C)CCC(=O)O — inhibition (PDE4D; enzyme activity, inhibitor, radiometric; 50 µM): 51.7%
Nc1ncc(-c2nc(N3CCOCC3)nc(N3CCOCC3)n2)c(C(F)F)n1 — remaining activity (PDE4D; enzyme activity, inhibitor; 10 µM): 75%
CC[C@H](C)[C@@H]1NC(=O)[C@@H]2CSSC[C@H](NC(=O)[C@@H](NC(=O)CN)[C@@H](C)O)C(=O)N[C@@H](CC(N)=O)C(=O)N[C@@H]([C@@H](C)O)C(=O)N3CCC[C@H]3C(=O)NCC(=O)N[C@H]3CSSC[C@H](NC(=O)[C@H](CCSC)NC(=O)[C@H](CC(C)C)NC(=O)[C@H](CCCNC(=N)N)NC(=O)CNC(=O)CNC(=O)[C@H](CC(=O)O)NC1=O)C(=O)NCC(=O)N[C@@H](CCC(=O)O)C(=O)N[C@@H]([C@@H](C)O)C(=O)N[C@H](C(=O)N[C@H](C(=O)NCC(=O)O)C(C)C)CSSC[C@H](NC(=O)[C@H]([C@@H](C)O)NC3=O)C(=O)N[C@@H](CO)C(=O)N[C@@H](Cc1c[nH]c3ccccc13)C(=O)N1CCC[C@H]1C(=O)N[C@@H](C(C)C)C(=O)N2 — koff (Prothrombin (F2, Homo sapiens, UniProt P00734); binding, SPR): ~0.001 s⁻¹
CC1(C)[C@@H](O[C@H]2O[C@H](C(=O)O)[C@@H](O)[C@H](O)[C@H]2O[C@@H]2O[C@H](C(=O)O)[C@@H](O)[C@H](O)[C@H]2O)CC[C@]2(C)[C@H]3C(=O)C=C4[C@@H]5C[C@@](C)(C(=O)O)CC[C@]5(C)CC[C@@]4(C)[C@]3(C)CC[C@@H]12 — inhibition (PDE4D; enzyme activity, inhibitor, radiometric; 50 µM): 10.9%
COc1ncccc1-c1cnn2ccc(N3CCN(C(=O)OC(C)C)CC3)nc12 — remaining binding (Serine/threonine-protein kinase MAK (MAK, Homo sapiens, UniProt P20794); binding, competition with immobilised ligand; 1 µM): 100%
COc1ccc2[nH]cc(CCNC(=O)CI)c2c1 — Emax (MTNR1B; β-arrestin recruitment, agonist; MT2; 90 min): 92%
CC(C)=CCc1cc(-c2coc3cc(O)cc(O)c3c2=O)cc(O)c1O — inhibition (PDE4D; enzyme activity, inhibitor, radiometric; 50 µM): 100%
NC(=O)c1cccc(-c2cccc(OC(=O)NC3CCCCC3)c2)c1 — kinact/KI (Liver carboxylesterase 1 (CES1, Homo sapiens, UniProt P23141); enzyme activity, inhibitor; pH 7.4): 4500 M⁻¹ s⁻¹
CCN(CC)CCCC[C@H](NC(=O)[C@H](CC(C)C)NC(=O)[C@H](C)NC(=O)[C@H](Cc1ccccc1)NC(=O)c1ccc(C(C)(C)C)cc1)C(=O)N[C@@H](CO)C(=O)OC — ΔTm (Bromodomain adjacent to zinc finger domain protein 1A (BAZ1A, Homo sapiens, UniProt Q9NRL2); thermal stability, DSF; 25 µM): -1.44 °C
Cc1nn(C)cc1-c1nc2c(N3CCN(Cc4ccc(Cl)cc4)CC3)c(Cl)cnc2[nH]1 — remaining binding (Mitogen-activated protein kinase 7 (MAPK7, Homo sapiens, UniProt Q13164); binding, competition with immobilised ligand; 1 µM): 100%
COc1ccc2cccc(C(CO)CNC(=O)CF)c2c1 (stereo not drawn) — Emax (MTNR1B; GTPγS binding, agonist, radiometric; cell membranes): 99%
O=C(O)c1cc(O)c2c(c1)C(=O)c1cccc(O)c1C2=O — inhibition (PDE4D; enzyme activity, inhibitor, radiometric; 50 µM): 9.01%
